The target of one data set is 5-HT transporters (SERT) (Rattus norvegicus, UniProt P31652). Kind of data set: Release assay at SERT, [3H]5-HT preloaded rat brain synaptosomes. In kind it is biochemical. The following applies: for releasing efficacy at SERT (in words): rat brain tissue. In outline:
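Synaptosomes came from male Sprague-Dawley rat (250–300 g) brains after CO2 euthanasia. They were preloaded to steady state (1 h) with 5 nM [3H]5-HT in Krebs-phosphate buffer containing 1 μM reserpine, plus unlabelled blockers for the other transporters. Preloaded synaptosomes were added to test compound dilutions, and release was stopped by vacuum filtration. Retained radioactivity was measured by scintillation counting. Dose-response; mean ± SD, N = 3–4, triplicate.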

Data set [1] has as its target dopamine transporters (DAT) (Rattus norvegicus, UniProt P23977). Kind of data set: Release assay at DAT, [3H]MPP+ preloaded rat brain synaptosomes. Type of data set: biochemical. The following applies: (EC50 at DAT)^−1/(EC50 at SERT)^−1; higher value indicates greater DAT selectivity. In outline:
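Male Sprague-Dawley rat (250–300 g) brain synaptosomes. DAT substrate was 9 nM [3H]MPP+ and SERT substrate 5 nM [3H]5-HT. Buffers held 1 μM reserpine, with unlabelled blockers of competing transporters. Synaptosomes were preloaded for 1 h in Krebs-phosphate buffer, then added to test compound. Filtration stopped release, and retained radioactivity was counted. The ratio comes from dose-response EC50s; N = 3–4, triplicate.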

The nature of data set [2]: cis to trans isomerization in solution. Type of data set: physicochemical. The following applies: acetonitrile only.
Another data set has as its target SERT (Rattus norvegicus, UniProt P31652). As to the kind of experiment: Uptake blocking at SERT. The conditions noted are these: subsequent experiments, data not shown. In kind it is biochemical.

Sequence of 5-HT transporters (SERT) (P31652 whole entry): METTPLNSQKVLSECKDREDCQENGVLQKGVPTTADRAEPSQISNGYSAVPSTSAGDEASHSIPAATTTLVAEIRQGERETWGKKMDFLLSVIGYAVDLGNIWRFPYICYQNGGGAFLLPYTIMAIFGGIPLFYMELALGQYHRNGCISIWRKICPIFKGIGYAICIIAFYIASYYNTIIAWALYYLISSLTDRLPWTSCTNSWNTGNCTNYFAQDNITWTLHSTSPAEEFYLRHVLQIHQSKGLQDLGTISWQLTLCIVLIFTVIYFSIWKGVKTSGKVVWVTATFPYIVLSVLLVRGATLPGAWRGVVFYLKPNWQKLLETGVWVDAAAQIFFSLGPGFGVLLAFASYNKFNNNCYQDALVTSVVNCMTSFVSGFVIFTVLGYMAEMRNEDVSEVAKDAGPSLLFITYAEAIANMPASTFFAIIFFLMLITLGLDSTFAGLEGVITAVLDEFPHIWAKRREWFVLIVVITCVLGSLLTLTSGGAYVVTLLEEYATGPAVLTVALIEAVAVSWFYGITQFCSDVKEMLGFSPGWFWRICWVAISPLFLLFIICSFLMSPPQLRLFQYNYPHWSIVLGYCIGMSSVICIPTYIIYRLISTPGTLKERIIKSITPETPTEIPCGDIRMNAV
Sequence of dopamine transporters (DAT) (P23977 whole entry): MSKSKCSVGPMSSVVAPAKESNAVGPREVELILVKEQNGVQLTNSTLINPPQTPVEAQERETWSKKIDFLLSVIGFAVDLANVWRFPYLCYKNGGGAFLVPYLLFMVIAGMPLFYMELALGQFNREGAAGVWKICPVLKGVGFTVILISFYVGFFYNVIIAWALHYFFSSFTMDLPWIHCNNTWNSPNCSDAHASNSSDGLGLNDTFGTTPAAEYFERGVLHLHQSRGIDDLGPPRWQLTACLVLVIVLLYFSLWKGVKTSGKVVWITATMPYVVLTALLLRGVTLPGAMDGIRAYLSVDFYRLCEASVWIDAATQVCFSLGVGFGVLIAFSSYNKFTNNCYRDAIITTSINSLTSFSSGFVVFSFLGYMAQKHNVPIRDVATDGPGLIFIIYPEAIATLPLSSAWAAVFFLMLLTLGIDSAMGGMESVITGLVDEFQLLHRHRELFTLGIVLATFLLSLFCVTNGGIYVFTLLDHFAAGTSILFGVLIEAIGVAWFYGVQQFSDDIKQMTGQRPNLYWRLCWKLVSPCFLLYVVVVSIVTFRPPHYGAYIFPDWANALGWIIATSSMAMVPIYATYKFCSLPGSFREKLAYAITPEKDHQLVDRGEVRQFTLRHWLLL
Sequence of SERT (P31652 whole entry): as the sequence (P31652 whole entry) above

`C[C@@H]1N=C(N)O[C@@H]1c1ccc2c(c1)OCO2` (racemic) [Cis-MDMAR, (±)-cis-3′,4′-Methylenedioxy-4-methylaminorex]: the “releasing efficacy at SERT (in words)” value on 5-HT transporters (SERT) is given as “fully efficacious releasing agents”. For the same compound, in data set [1], the DAT/SERT ratio is 4.3. Besides, the “cis to trans isomerization” value in data set [2] is reported as “Isomerization did not occur”.

As for `C[C@@H]1N=C(N)O[C@H]1c1ccc2c(c1)OCO2` (racemic) [Trans-MDMAR, (±)-trans-3′,4′-Methylenedioxy-4-methylaminorex], on 5-HT transporters (SERT), the “releasing efficacy at SERT (in words)” value is reported as “fully efficacious releasing agents”. The DAT/SERT ratio in data set [1] was 2.0.

In the case of `Cc1ccc([C@H]2OC(N)=N[C@H]2C)cc1` (relative stereo) [Cis-DMAR, cis-4,4′-dimethylaminorex], at 5-HT transporters (SERT), the “releasing efficacy at SERT (in words)” value was “fully efficacious releasing agents”. Moreover, in data set [1], the DAT/SERT ratio came to 1.6.

Consider `Cc1ccc([C@@H]2OC(N)=N[C@H]2C)cc1` (relative stereo) [Trans-DMAR, trans-4,4′-dimethylaminorex], for which the “maximal release at SERT” value on 5-HT transporters (SERT) (efficacy, % of maximal release) stood at 75%. In addition, the “releasing efficacy at SERT (in words)” value on 5-HT transporters (SERT) is “partial releasing activity”. In addition, the “uptake blocker efficacy at SERT” value at SERT is “fully efficacious as an uptake blocker”. In addition, in data set [1], the DAT/SERT ratio was determined as 2.5.

`CNC(C)Cc1ccc2c(c1)OCO2` (single isomer, unassigned; (+)) [(+)-MDMA, (+)-3,4-methylenedioxymethamphetamine]: the DAT/SERT ratio in data set [1] stood at 0.6.

These data come from publication PMC5331736 (Drug testing and analysis, 2014).
